Bioassay records (PubChem)
ALR inh: human ALR oxidase inhibition via reduced H2O2; 290,000 tested, 3.8% active; P55789; purified ALR, DTT oxidation, H2O2 HRP-luminol luminescence; AID 485317; inhibition, % (concentration not given with the values);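 active = mean replicate inhibition above about 79%, with every replicate also reaching it, limit read from the data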
Target sequence (P55789 whole entry, looked up): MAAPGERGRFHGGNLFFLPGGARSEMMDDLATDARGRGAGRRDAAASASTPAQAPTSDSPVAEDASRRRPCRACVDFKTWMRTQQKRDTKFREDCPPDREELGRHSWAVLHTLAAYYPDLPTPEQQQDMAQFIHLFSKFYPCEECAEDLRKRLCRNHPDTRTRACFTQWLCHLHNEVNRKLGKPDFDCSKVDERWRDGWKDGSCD
Rtt109 HAT inh: inhibitors of Candida albicans Rtt109/Vps75 histone acetyltransferase; Q5AAJ8; purified Rtt109/Vps75, ThioGlo CoA-SH fluorescence, 4 h; inhibition, % at 34.9 µM; 330,000 tested, 0.16% active; AID 540336;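 active = inhibition of at least 50% in every replicate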
Target sequence (Q5AAJ8 whole entry, looked up): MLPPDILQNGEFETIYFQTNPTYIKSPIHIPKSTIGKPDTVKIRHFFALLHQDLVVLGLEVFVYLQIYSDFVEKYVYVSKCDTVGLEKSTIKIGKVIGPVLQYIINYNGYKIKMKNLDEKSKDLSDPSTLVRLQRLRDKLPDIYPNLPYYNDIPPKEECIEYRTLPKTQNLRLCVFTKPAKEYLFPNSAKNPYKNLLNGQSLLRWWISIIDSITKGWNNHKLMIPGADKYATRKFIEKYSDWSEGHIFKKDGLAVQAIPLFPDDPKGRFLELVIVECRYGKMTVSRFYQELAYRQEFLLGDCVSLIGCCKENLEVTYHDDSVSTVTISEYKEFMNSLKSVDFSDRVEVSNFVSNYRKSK
CAL PDZ FP-1: inhibitors of human CAL PDZ peptide binding | Q9HD26 | purified CAL PDZ, TMR-peptide fluorescence polarization, 1 h | inhibition, % at 20 µM | 330,000 tested, 0.02% active;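 active = highest replicate inhibition of at least 40%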;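 also: plate controls were DMSO neutral control wells for no effect and unlabeled competitor peptide control wells for full effect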
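System: purified tagged CAL PDZ domain construct (CerCALP). Schedule: 1 h incubation at room temperature before polarization reading. Medium: 25 mM sodium phosphate pH 7.4, 150 mM NaCl, TCEP, IgG, Thesit. Read-out: percent inhibition from loss of millipolarization. Measured by: FP readout, S and P plane fluorescence. Probe or stimulus: fluorescent TMR peptide probe.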
DYRK1A inh: inhibitors of rat Dyrk1A kinase; Q63470; ADP-Glo luminescence, NFATc1 peptide; inhibition, % at 12.5 µM; 310,000 tested, 0.43% active; in the data active = inhibition above about 50%;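 also: plate controls were vehicle with enzyme for no effect and no enzyme for full effect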
CAL PDZ FP-2: blocks peptide binding to the human CAL PDZ domain | inhibition, % at 24.9 µM | Q9HD26 | purified CAL PDZ, TMR-peptide fluorescence polarization, 1 h | 300,000 tested, 0.92% active;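 active = mean inhibition of at least 30% with at least half of replicates also reaching 30%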;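 also: 0% = DMSO neutral control and 100% = excess unlabeled competitor peptide PRC23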
An asterisk follows results filed as active; ? = inconclusive; . = not tested or not shown. This is a sample that favours compounds with a hit; in the whole collection about 4.3% have one here.

SMILES | ALR inh | Rtt109 HAT inh | CAL PDZ FP-1 | DYRK1A inh | CAL PDZ FP-2
COc1ccc(S(=O)(=O)N2CCOC2CNC(=O)C(=O)NCCCN2CCOCC2)cc1 (centres undefined) | -12 | -5 | -1 | 4 | -3
CCC1(c2ccccc2)NC(=O)N(CC(=O)NCC2COc3ccccc3O2)C1=O (centres undefined) | . | -4 | 0 | -1 | -2
COc1ccc(CC(=O)N2CCN=C2SCc2cccc([N+](=O)[O-])c2)cc1 | 99* | 11 | -1 | . | -3
COc1cc(/C=C2\SC(=S)N(Nc3ccccc3)C2=O)ccc1O | ? | 9 | -2 | 30 | -3
Cc1ccc(NS(=O)(=O)c2ccc(OCC(=O)NCc3ccccn3)cc2)cc1 | -1 | -3 | -2 | -4 | -1
Cc1cc(OCC(=O)N(Cc2cccs2)C2CCS(=O)(=O)C2)ccc1Cl (centres undefined) | -16 | -6 | -1 | 3 | .
CCOc1ccc(NC(=O)COC(=O)CCCc2c[nH]c3ccccc23)cc1 | 42 | 4 | 0 | 1 | -6
Cc1cccc(NC(=O)CSc2nc(NS(=O)(=O)c3ccccc3)cc(=O)[nH]2)c1 | 99* | 10 | 1 | 0 | .
COc1ccc(CNC(=O)C2CCCN(S(=O)(=O)c3c(C)n[nH]c3C)C2)cc1 (centres undefined) | -6 | 67* | -3 | . | -2
COCCNC(=O)c1cc2cc(Br)cc(Br)c2oc1=O | -3 | . | -1 | 5 | 48*
NC(=O)Cc1ccc(Nc2nnc(-c3ccc(O)cc3)c3ccccc23)cc1 | 99* | . | -2 | . | -4
O=C(Nc1nccs1)c1ccc2ccccc2c1 | 0 | 2 | -2 | 33 | .
Cc1ccc(CNC(=O)N2CCN(c3ccc(C)cc3)CC2)cc1 | -1 | -6 | . | -4 | -9
Cc1n[nH]c(C)c1SCC(=O)Nc1ccc(F)cc1 | 71 | -8 | -1 | -5 | -4
Cc1ccccc1NC(=O)Nc1cccs1 | 65 | -14 | . | 3 | 0
C=CCN(c1ccccc1OC)S(=O)(=O)c1cccc(C(=O)Nc2nnc(C3CC3)s2)c1 | -5 | -12 | -1 | 2 | 40*
O=C1c2ccccc2C(=O)N1/N=C/c1ccc(O)c(O)c1 | 99* | -11 | -3 | 7 | -2
COCCNC(=O)CSc1nc2scc(-c3ccccc3)c2c(=O)[nH]1 | 19 | -2 | 0 | . | 0
CSc1nnc(N2C(=O)C(O)=C(C(=O)c3ccco3)C2c2cccc(Cl)c2)s1 (centres undefined) | 87* | 1 | -5 | -1 | -12
O=C(Nc1nnc(-c2ccco2)o1)c1ccc(Cl)s1 | 96* | 1 | -2 | -7 | -3
COc1cccc(/C=C/c2[nH]c(=O)[nH]c(=O)c2[N+](=O)[O-])c1O | 98* | -3 | 1 | -7 | -5
COc1ccc(S(=O)(=O)N2CCCC(C(=O)NC3CC3)C2)cc1OC (centres undefined) | 1 | -4 | -2 | 4 | -2
CCCCOc1cccc(C(=O)Nc2ccc(S(=O)(=O)Nc3nnc(CC)s3)cc2)c1 | 97* | 29 | -1 | -2 | -8
O=C(Nc1ccc(NC(=O)c2ccco2)c(Cl)c1)c1ccccc1 | -2 | 7 | 0 | 2 | .
Cc1ccc(C)c(/C=C/C(=O)c2ccccc(=O)c2O)c1 | 97* | . | -2 | -9 | 0
SMILES | ALR inh | Rtt109 HAT inh | CAL PDZ FP-1 | DYRK1A inh | CAL PDZ FP-2
CCn1c(C2CCN(S(=O)(=O)c3ccc(OC)cc3)CC2)n[nH]c1=S | . | -4 | 0 | 5 | -6
Fc1cccc(Cl)c1CNc1ccc(N2CCCC2)cc1 | 99* | -5 | 0 | -5 | -1
COc1ccc(/C=C2\C(=O)ON=C2c2ccccc2)cc1 | 98* | 8 | -2 | -2 | -3
CCOC(=O)CSc1nc2ccc(Nc3nc(N4CCOCC4)nc(N4CCOCC4)n3)cc2s1 | 99* | -5 | 0 | 2 | -1
O=C(Nc1ccc(SC(F)F)cc1)c1ccccc1F | 99* | . | 1 | -4 | -7
COC(=O)c1ccc2c(c1)C(=O)/C(=C/c1ccc(O)cc1)O2 | -34 | 6 | 0 | 26 | 0
O=C(NNc1c(Cl)cc(Cl)cc1Cl)c1cccc([N+](=O)[O-])c1 | 93* | 8 | -2 | -7 | -4
O=[N+]([O-])c1ccc(C(O)C23CN4CN(CN(C4)C2)C3)cc1 (centres undefined) | 0 | 2 | -2 | 3 | -3
COc1cc(O)cc(/C=C/c2ccccc2)c1 | . | 4 | 0 | . | .
Cc1nnsc1C(=O)N1CCCC(N2CCN(c3ccc(F)cc3)CC2)C1 (centres undefined) | 48 | -6 | -1 | -3 | 1
Nc1ccc2nc(SCC(=O)c3ccccc3)sc2c1 | 41 | -3 | 0 | -1 | 2
CCC1C(=O)N(C)CCc2ccccc21 (centres undefined) | -14 | 4 | 0 | 1 | -3
Cc1nnc(SCC(=O)Nc2nc(C(C)(C)C)cs2)s1 | . | 2 | 0 | 0 | .
Fc1ccc(-n2c(-c3ccc4ccccc4n3)n[nH]c2=S)cc1Cl | 3 | 7 | . | 6 | 71*
Cc1nc(NCc2ccco2)c2c(C)c(C)sc2n1 | 97* | -4 | -3 | 6 | .
O=C(CSC1=NCCN1)Nc1cccc(C(F)(F)F)c1 | 100* | 1 | 1 | . | 1
Cn1nc(C(=O)Nc2ccc3c(c2)OCCO3)cc1C(=O)O | -10 | 3 | -2 | 2 | -5
Cc1cc(NCc2ccccn2)nc2ccccc12 | 84* | -6 | 0 | 3 | -1
O=C(Cc1cccc(NC(=O)C2CCN(C(=O)C3CCCCC3)CC2)c1)Nc1cccc(C(=O)N2CCCCC2)c1 | . | -16 | 0 | . | -2
CCCCC(=O)NC(=S)NNC(=O)CCc1ccccc1 | 51 | -7 | -2 | -2 | -3
Oc1c(Cl)cc(Cl)cc1CNn1cnnc1 | . | 1 | 0 | . | -1
Cc1cc(NC(=O)CN2C(=O)[C@@H]3[C@H](C2=O)[C@@H]2C[C@H]3C(Br)C2Br)no1 (some centres undefined) | . | 16 | -1 | 23 | .
